Legend:
[1] = target: Muscarinic acetylcholine receptor M3 (Homo sapiens) (UniProt P20309); experiment: (§1) Positive allosteric modulation of recombinant human muscarinic acetylcholine receptor M3 expressed in CHOK1 cells assessed as increase in carbachol-induced intracellular calcium flux at 10 uM preincubated for 5 mins followed by carbachol addition by Fluo4-AM dye based FLIPR assay relative to carbachol; format: functional, cell-based; details: CHO-K1
In short: (§2)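 CHO-K1 cells stably expressing human or rat M1–M5; M2 and M4 lines also co-express human Gα16. Cells loaded with 3.1 μM Fluo-4 AM in HBSS/20 mM HEPES pH 7.5/BSA/2.5 mM probenecid for ~2 h at room temperature. Test substance at 10 μM final, then carbachol (0.0024 nM–100 μM) ~5 min later; Ca2+ read by FLIPR Tetra. Fold shift = carbachol EC50 without / with test substance, from logistic fits.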

[2] = AUCinfinity in Crl:CD(SD) rat at 0.3 mg/kg, iv measured up to 24 hrs by LC-MS/MS analysis; format: ADME, organism-based; parameters: dose 0.3 mg/kg, route intravenous, time infinity; details: in vivo
In short: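 Male Crl:CD(SD) rats, 8 weeks old, food deprived (n=4); iv 0.3 mg/kg or po 1 mg/kg in DMF/propylene glycol/water for injection (1/1/8) containing 1 M NaOH (2 equivalents). Plasma sampled to 24 h, assayed by validated LC-MS/MS. Parameters from each animal by noncompartmental analysis, reported as means.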

[3] = target: T1, Muscarinic acetylcholine receptor M5 (Homo sapiens) (UniProt P08912); experiment: as §1, with “M5” for “M3”; format: functional, cell-based; details: CHO-K1; in short: as §2
T1 sequence (whole entry): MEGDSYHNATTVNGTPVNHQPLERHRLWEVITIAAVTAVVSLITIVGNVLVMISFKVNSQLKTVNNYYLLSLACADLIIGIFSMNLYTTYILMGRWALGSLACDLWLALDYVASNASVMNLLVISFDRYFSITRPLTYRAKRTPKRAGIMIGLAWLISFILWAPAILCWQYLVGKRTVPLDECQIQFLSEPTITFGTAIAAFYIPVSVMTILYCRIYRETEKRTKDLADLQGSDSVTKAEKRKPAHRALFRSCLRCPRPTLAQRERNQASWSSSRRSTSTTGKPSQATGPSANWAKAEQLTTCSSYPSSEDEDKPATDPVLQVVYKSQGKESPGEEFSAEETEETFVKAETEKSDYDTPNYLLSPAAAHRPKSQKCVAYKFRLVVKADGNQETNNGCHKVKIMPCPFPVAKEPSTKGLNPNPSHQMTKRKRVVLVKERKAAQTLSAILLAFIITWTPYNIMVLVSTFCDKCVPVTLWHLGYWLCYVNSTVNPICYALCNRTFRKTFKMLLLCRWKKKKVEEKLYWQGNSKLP

[4] = target: Muscarinic acetylcholine receptor M3 (Rattus norvegicus) (UniProt P08483); experiment: (§3) Positive allosteric modulation of recombinant rat muscarinic acetylcholine receptor M3 expressed in CHOK1 cells assessed as increase in carbachol-induced intracellular calcium flux at 10 uM preincubated for 5 mins followed by carbachol addition by Fluo4-AM dye based FLIPR assay relative to carbachol; format: functional, cell-based; details: CHO-K1; in short: as §2
[5] = target: T2, Muscarinic acetylcholine receptor M2 (Rattus norvegicus) (UniProt P10980); experiment: as §3, with “M2” for “M3”, “cells coexpressing G-alpha16” for “cells”; format: functional, cell-based; details: CHO-K1; in short: as §2
T2 sequence (whole entry): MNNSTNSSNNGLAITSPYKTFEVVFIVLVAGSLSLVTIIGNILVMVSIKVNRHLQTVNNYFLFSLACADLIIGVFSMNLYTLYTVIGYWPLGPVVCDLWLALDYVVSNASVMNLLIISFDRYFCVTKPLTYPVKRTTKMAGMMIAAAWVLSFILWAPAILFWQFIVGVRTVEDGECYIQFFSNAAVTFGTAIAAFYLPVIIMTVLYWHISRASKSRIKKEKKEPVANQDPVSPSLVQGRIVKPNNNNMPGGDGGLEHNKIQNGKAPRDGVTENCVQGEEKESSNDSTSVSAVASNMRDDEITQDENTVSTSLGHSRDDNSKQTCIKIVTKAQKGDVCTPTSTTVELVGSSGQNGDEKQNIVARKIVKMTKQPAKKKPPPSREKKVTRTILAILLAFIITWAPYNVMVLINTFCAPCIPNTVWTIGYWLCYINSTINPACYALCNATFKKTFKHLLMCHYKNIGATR

Thrombopoietin receptor = target: T3, Thrombopoietin receptor (Homo sapiens, UniProt P40238); experiment: Agonist activity at recombinant human c-Mpl receptor transfected in BA/F3 cells assessed as increase in cell proliferation by cell counting analysis; format: cell-based; details: baf3
T3 sequence (P40238 whole entry): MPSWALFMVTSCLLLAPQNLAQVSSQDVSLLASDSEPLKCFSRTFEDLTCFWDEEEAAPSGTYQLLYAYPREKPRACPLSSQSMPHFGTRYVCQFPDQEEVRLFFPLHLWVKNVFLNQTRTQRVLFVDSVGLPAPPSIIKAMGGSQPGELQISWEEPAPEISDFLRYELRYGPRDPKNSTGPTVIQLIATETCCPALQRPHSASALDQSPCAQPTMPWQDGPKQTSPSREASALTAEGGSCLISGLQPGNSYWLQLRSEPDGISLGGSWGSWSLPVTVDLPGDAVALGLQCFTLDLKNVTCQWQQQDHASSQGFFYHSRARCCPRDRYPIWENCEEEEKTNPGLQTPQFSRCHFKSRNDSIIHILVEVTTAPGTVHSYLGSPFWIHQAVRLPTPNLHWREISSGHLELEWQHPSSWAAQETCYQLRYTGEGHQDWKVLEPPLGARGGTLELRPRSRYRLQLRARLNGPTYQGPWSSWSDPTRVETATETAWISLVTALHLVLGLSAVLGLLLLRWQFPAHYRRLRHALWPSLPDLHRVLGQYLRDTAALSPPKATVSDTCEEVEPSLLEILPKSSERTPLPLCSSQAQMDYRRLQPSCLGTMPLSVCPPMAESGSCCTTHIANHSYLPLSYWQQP
In short: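 Ba/F3 cells stably transfected with human c-Mpl by electroporation with blasticidin selection. 1×10^4 cells/well in RPMI-1640 with 10% FBS, with test substance (100 nM to 10 μM final), overnight at 37°C in 5% CO2. Cell Counting Kit added for about 5 h, then A450 read. Scale: untreated wells 0%, reference c-Mpl agonist at 1 μM 100%. EC30 from logistic regression.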

Sequence of Muscarinic acetylcholine receptor M3 (Homo sapiens) (P20309 whole entry, looked up): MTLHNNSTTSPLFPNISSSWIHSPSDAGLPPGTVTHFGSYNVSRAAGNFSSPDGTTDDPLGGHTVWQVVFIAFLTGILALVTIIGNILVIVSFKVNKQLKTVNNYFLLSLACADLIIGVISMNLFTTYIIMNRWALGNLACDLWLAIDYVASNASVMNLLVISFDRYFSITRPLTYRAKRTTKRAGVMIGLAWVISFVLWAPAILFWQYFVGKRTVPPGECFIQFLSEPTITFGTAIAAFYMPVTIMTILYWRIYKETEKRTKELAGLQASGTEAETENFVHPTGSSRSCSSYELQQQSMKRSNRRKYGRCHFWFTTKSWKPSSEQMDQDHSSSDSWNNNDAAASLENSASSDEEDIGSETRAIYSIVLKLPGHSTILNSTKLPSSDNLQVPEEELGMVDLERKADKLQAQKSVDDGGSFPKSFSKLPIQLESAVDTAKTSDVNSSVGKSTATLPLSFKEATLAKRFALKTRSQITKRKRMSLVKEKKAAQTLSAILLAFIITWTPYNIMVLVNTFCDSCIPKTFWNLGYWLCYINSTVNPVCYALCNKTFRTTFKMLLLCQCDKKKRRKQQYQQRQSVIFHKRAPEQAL
Sequence of Muscarinic acetylcholine receptor M3 (Rattus norvegicus) (P08483 whole entry, looked up): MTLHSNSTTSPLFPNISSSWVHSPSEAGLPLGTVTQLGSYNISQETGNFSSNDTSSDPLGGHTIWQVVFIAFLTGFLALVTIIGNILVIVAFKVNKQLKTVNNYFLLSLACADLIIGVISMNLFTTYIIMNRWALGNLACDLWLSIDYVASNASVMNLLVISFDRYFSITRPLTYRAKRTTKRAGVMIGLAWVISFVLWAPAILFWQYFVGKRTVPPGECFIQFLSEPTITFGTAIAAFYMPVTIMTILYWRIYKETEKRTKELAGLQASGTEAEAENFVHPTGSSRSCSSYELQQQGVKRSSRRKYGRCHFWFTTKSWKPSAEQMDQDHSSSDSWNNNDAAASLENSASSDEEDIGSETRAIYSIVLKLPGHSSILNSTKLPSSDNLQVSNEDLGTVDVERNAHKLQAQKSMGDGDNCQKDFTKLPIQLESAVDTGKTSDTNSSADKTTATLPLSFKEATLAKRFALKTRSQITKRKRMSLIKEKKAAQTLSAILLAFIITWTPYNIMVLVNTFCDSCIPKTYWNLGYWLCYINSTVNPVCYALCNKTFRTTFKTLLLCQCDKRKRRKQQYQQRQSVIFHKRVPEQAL

SMILES: CC[C@@H]1CCCN1Cc1sc(NC(=O)c2cnc(N3CCC(C(=O)O)CC3)cn2)nc1-c1ccc(OC)c(C(F)(F)F)c1.Cl.Cl
- fold change (FC) [1]: 269
- AUC(0-inf) [2]: 330 ng·h/mL
- fold change (FC) [3]: 94
- fold change (FC) [4]: 158
- fold change (FC) [5]: 1.6
- EC30 (Thrombopoietin receptor): > 10 µM

— ChEMBL document CHEMBL4622869, “Discovery and structure-activity relationships study of positive allosteric modulators of the M3 muscarinic acetylcholine receptor” (Bioorg Med Chem, 2020)
